This is an account of results in ChEMBL document CHEMBL1122457, “Derivatives of beta-adrenergic antagonists. N-Nitrosopropranolol and N-hydroxypropranolol and its aldonitrone” (J Med Chem, 1983).

Structures are written as SMILES.

The species named for series [1] is Rattus norvegicus. In words: Toxicity (Ames Salmonella Test) in the presence of rat liver S-9 fraction in TA-100 strain at a conc. of 1000 ug (4*10e6 dilution). Type of series: organism-based. Put shortly: (§1)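 TA-100 bacteria are exposed to varying compound concentrations for 30 min at 37 °C. They are then diluted to about 10³ bacteria/mL and plated on histidine-enriched (4.5 mM) agar. Surviving colonies are counted.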

Series [2] is filed under the species Rattus norvegicus. The series can be described thus: Mutagenic activity (Ames Salmonella Test) in the presence of rat liver S-9 fraction in TA-100 strain. Type of series: functional. A digest of the protocol: (§2)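 Liver 9000g supernatant (1.0 mg protein, PBS-diluted, filtered) plus NADPH (1 mg/plate) went into histidine/biotin-supplemented top agar with overnight TA-98 or TA-100 culture. Compound in Me2SO was added last, with Me2SO as control. His+ revertants were counted after 40 h at 37 °C in the dark, averaging ≥2 plates.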

The species entered for series [3] is Rattus norvegicus. In words: Mutagenic activity (Ames Salmonella Test) in the presence of rat liver S-9 fraction in TA-100 strain at a conc. of 1000 ug. Type of series: functional. Put shortly:
as §2

For series [4], the species on record is Rattus norvegicus. In words: Mutagenic activity (Ames Salmonella Test) in the presence of rat liver S-9 fraction in TA-98 strain. Type of series: functional. Put shortly:
as §2

The species entered for series [5] is Rattus norvegicus. The series can be described thus: Mutagenic activity (Ames Salmonella Test) in the presence of rat liver S-9 fraction in TA-98 strain at aconc. of 1000 ug. Type of series: functional. A digest of the protocol:
(§3)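 Male Sprague-Dawley rats received Arochlor 1254 (500 mg/kg in corn oil) and were killed 48 h later. Liver 9000g supernatant (1.0 mg protein, PBS-diluted, filtered) plus NADPH (1 mg/plate) went into histidine/biotin-supplemented top agar with overnight TA-98 or TA-100 culture. Compound in Me2SO was added last, with Me2SO as control. His+ revertants were counted after 40 h at 37 °C in the dark, averaging ≥2 plates.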

For series [6], the species on record is Rattus norvegicus. In words: Toxicity (Ames Salmonella Test) in the presence of rat liver S-9 fraction in TA-100 strain (4*10e6 dilution). Type of series: organism-based. Put shortly:
as §1

For series [7], the species on record is Rattus norvegicus. In words: Toxicity (Ames Salmonella Test) in the presence of rat liver S-9 fraction in TA-100 strain (4*10e7 dilution). Type of series: organism-based. Put shortly: as §1
The species named for series [8] is Rattus norvegicus. The series can be described thus: Mutagenic activity (Ames Salmonella Test) in the presence of rat liver S-9 fraction in TA-100 strain at a conc. of 500 ug. Type of series: functional. A digest of the protocol: as §3
For series [9], the species on record is Rattus norvegicus. In words: Mutagenic activity (Ames Salmonella Test) in the presence of rat liver S-9 fraction in TA-98 strain at a conc. of 1000 ug. Type of series: functional. A digest of the protocol:
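Plate-incorporation reversion assay in TA-98 from an overnight nutrient-broth culture (2–3 × 10⁹ bacteria/mL). The compound is in Me₂SO, added last to top agar at 45 °C. NADPH 1 mg/plate. His⁺ revertants are counted after 40 h at 37 °C in the dark.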

For series [10], the species on record is Rattus norvegicus. In words: Mutagenic activity (Ames Salmonella Test) in the presence of rat liver S-9 fraction in TA-98 strain at a conc. of 500 ug. Type of series: functional. Put shortly: as §3
For series [11], the species on record is Rattus norvegicus. The series can be described thus: Toxicity (Ames Salmonella Test) in the presence of rat liver S-9 fraction in TA-100 strain at a conc. of 500 ug (4*10e6 dilution). Type of series: organism-based. A digest of the protocol: as §1
The species entered for series [12] is Rattus norvegicus. In words: Toxicity (Ames Salmonella Test) in the presence of rat liver S-9 fraction in TA-100 strain at a conc. of 500 ug (4*10e7 dilution). Type of series: organism-based. Put shortly:
as §1

On to `CC(C)N(O)CC(O)COc1cccc2ccccc12.O=C(O)C(=O)O` (stereo unspecified), for which the Toxicity in [1] was 60; in series [6], 165; in [7] it was 18. Moreover, the Mutagenicity came out at 143 in [2], 61 in series [3], 18 in series [4] and 20 in series [5].
On to `CC(C)NO` [ISOPROPYLHYDROXYLAMINE], for which the Mutagenicity in series [2] is listed as 150; in series [4], 18. In addition, the Toxicity in [6] came out at 230.
For `CC(C)/[N+]([O-])=C/C(O)COc1cccc2ccccc12` (stereo unspecified), in that order: 162, 18 and 232.
For `Br.CC(C)N(O)CC(O)COc1cccc2ccccc12` (stereo unspecified), the Toxicity in series [1] is given as 183; in series [11], 265; in series [12] it was 28. For the same compound, the Mutagenicity in series [3] came out at 134; in series [8], 117; in series [9], 8; in series [10], 12.
Take `CC(C)N(CC(O)COc1cccc2ccccc12)N=O` (stereo unspecified): the Mutagenicity is given as 137 in [2], 131 in series [3], 14 in series [4] and 13 in series [9]. Also, the Toxicity in [6] is 255; in [7], 25.
